Reference: ChEMBL document CHEMBL4411315, “Discovery of Novel Dual Histone Deacetylase and Mammalian Target of Rapamycin Target Inhibitors as a Promising Strategy for Cancer Therapy” (J Med Chem, 2019)
Activity calls are given as the source filed them. No cut-off for these calls is given here.

Columns and labels:
MM1.S [1] = assay: Cell cycle arrest in human MM1S cells assessed as accumulation at S phase at 5 nM after 24 hrs by propidium iodide/RNase staining-based FACS analysis (reference value: 24.49%); type: functional
Histone deacetylase 8 = Histone deacetylase 8 (Homo sapiens, UniProt Q9BY41); assay: Inhibition of recombinant full length C-terminal His-tagged human HDAC8 expressed in baculovirus expression system using Ac-peptide-AMC as substrate preincubated for 15 mins followed by substrate addition and measured after 1 hr by fluorescence assay
Histone deacetylase 8, sequence (Q9BY41 whole entry): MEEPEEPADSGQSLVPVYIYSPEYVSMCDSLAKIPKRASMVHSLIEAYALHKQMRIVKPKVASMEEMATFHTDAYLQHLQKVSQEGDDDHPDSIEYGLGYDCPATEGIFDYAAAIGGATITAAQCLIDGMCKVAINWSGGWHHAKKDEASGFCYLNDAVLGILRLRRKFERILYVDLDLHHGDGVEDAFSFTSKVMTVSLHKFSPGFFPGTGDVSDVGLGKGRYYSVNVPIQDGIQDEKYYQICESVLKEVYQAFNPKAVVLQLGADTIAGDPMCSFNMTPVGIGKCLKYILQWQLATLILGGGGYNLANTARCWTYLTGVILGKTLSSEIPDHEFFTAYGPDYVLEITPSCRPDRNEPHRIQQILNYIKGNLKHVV

MM1.S [2] = assay: Cell cycle arrest in human MM1S cells assessed as accumulation at G2/M phase at 1.25 nM after 24 hrs by propidium iodide/RNase staining-based FACS analysis (reference value: 26.29%); type: functional
Histone deacetylase 7 = Histone deacetylase 7 (Homo sapiens, UniProt Q8WUI4); assay: Inhibition of recombinant full length N-terminal GST-tagged human HDAC7 expressed in baculovirus expression system using Ac-peptide-AMC as substrate preincubated for 15 mins followed by substrate addition and measured after 1 hr by fluorescence assay
Histone deacetylase 7, sequence (Q8WUI4 whole entry): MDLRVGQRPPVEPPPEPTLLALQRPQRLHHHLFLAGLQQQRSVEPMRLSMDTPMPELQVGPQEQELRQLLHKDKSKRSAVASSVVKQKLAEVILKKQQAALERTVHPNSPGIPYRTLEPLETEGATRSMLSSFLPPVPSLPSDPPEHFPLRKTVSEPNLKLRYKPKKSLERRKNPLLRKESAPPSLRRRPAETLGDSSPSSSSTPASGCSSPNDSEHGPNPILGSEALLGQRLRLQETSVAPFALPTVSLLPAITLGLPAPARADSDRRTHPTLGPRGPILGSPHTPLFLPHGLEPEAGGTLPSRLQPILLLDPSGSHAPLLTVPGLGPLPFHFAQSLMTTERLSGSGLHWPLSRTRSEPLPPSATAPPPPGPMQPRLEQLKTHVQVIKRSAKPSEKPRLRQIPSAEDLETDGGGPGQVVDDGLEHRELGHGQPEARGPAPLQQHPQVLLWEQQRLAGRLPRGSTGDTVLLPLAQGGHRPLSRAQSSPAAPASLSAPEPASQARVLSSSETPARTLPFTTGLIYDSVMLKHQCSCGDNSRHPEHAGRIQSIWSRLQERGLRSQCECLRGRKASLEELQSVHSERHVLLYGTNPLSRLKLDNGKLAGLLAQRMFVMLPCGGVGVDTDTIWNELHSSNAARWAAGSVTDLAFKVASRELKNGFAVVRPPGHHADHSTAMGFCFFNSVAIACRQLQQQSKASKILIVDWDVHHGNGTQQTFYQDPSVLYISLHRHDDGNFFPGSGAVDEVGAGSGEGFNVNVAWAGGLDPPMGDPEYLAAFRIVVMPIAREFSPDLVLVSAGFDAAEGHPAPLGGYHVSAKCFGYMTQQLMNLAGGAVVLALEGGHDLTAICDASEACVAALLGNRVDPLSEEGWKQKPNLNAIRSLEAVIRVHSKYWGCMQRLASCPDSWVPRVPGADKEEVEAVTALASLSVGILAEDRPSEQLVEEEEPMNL

MM1.S [3] = assay: Induction of apoptosis in human MM1S cells assessed as late apoptotic cells at 40 nM after 48 hrs by Annexin V-FITC/propidium iodide staining-based flow cytometric analysis (reference value: 0.42%); type: functional
MM1.S [4] = assay: Induction of apoptosis in human MM1S cells assessed as early apoptotic cells at 20 nM after 48 hrs by Annexin V-FITC/propidium iodide staining-based flow cytometric analysis (reference value: 0.38%); type: functional
MV4-11 [5] = assay: Induction of apoptosis in human MV4-11 cells assessed as late apoptotic cells at 20 nM after 48 hrs by Annexin V-FITC/propidium iodide staining-based flow cytometric analysis (reference value: 5.03%); type: functional
MV4-11 [6] = assay: Induction of apoptosis in human MV4-11 cells assessed as viable cells at 160 nM after 48 hrs by Annexin V-FITC/propidium iodide staining-based flow cytometric analysis (reference value: 84.1%); type: functional; conditions: MV4-11, 48 h, read-out: Activity
MM1.S [7] = assay: Cell cycle arrest in human MM1S cells assessed as accumulation at G0/G1 phase at 5 nM after 24 hrs by propidium iodide/RNase staining-based FACS analysis (reference value: 49.22%); type: functional
OCI-AML-3 = assay: Antiproliferative activity against human OCI-AML3 cells after 72 hrs by MTT assay; type: functional, cell-based; conditions: OCI-AML-3, 72 h
MM1.S [8] = assay: Induction of apoptosis in human MM1S cells assessed as early apoptotic cells at 320 nM after 48 hrs by Annexin V-FITC/propidium iodide staining-based flow cytometric analysis (reference value: 0.38%); type: functional
Histone deacetylase 4 = Histone deacetylase 4 (Homo sapiens, UniProt P56524); assay: Inhibition of recombinant full length human HDAC4 expressed in baculovirus infected sf9 cells using Ac-peptide-AMC as substrate preincubated for 15 mins followed by substrate addition and measured after 1 hr by fluorescence assay
Histone deacetylase 4, sequence (P56524 whole entry): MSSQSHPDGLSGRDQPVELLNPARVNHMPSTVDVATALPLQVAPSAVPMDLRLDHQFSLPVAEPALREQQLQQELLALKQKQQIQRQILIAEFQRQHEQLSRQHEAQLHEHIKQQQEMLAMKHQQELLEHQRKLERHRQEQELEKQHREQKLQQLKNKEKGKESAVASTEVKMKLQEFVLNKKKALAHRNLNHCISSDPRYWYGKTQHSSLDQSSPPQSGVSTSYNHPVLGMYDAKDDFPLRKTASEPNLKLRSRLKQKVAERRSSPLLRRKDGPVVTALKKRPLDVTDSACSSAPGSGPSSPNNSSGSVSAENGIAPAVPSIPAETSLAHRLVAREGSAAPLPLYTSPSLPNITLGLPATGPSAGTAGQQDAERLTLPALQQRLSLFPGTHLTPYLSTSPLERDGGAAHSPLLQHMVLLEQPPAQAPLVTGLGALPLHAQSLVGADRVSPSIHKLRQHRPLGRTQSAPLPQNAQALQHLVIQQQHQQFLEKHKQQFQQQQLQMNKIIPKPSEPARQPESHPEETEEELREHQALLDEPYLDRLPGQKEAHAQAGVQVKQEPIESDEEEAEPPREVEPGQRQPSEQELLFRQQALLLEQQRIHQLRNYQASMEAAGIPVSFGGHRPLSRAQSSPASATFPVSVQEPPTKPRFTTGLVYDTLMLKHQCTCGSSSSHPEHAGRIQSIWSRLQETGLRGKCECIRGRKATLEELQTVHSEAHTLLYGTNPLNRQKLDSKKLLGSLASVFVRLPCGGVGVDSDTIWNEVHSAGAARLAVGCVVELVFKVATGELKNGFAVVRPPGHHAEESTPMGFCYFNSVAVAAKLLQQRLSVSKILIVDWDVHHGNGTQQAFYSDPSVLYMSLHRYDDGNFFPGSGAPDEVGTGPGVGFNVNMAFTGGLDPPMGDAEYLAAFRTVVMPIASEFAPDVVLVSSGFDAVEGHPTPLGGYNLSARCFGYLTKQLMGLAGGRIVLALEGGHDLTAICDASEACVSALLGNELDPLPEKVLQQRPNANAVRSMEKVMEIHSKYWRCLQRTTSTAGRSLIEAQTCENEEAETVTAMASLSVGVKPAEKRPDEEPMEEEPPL

MV4-11 [9] = assay: Induction of apoptosis in human MV4-11 cells assessed as late apoptotic cells at 160 nM after 48 hrs by Annexin V-FITC/propidium iodide staining-based flow cytometric analysis (reference value: 5.03%); type: functional
MM1.S [10] = assay: Induction of apoptosis in human MM1S cells assessed as necrotic cells at 40 nM after 48 hrs by Annexin V-FITC/propidium iodide staining-based flow cytometric analysis (reference value: 0.32%); type: functional
MM1.S [11] = assay: Induction of apoptosis in human MM1S cells assessed as viable cells at 80 nM after 48 hrs by Annexin V-FITC/propidium iodide staining-based flow cytometric analysis (reference value: 98.9%); type: functional; conditions: read-out: Activity
[12] = molecular target: Protein deacetylase HDAC6 (Homo sapiens, UniProt Q9UBN7); assay: Inhibition of recombinant full length HDAC6 (unknown origin) using Ac-peptide-AMC as substrate preincubated for 15 mins followed by substrate addition and measured after 1 hr by fluorescence assay
Protein deacetylase HDAC6, sequence (Q9UBN7 whole entry): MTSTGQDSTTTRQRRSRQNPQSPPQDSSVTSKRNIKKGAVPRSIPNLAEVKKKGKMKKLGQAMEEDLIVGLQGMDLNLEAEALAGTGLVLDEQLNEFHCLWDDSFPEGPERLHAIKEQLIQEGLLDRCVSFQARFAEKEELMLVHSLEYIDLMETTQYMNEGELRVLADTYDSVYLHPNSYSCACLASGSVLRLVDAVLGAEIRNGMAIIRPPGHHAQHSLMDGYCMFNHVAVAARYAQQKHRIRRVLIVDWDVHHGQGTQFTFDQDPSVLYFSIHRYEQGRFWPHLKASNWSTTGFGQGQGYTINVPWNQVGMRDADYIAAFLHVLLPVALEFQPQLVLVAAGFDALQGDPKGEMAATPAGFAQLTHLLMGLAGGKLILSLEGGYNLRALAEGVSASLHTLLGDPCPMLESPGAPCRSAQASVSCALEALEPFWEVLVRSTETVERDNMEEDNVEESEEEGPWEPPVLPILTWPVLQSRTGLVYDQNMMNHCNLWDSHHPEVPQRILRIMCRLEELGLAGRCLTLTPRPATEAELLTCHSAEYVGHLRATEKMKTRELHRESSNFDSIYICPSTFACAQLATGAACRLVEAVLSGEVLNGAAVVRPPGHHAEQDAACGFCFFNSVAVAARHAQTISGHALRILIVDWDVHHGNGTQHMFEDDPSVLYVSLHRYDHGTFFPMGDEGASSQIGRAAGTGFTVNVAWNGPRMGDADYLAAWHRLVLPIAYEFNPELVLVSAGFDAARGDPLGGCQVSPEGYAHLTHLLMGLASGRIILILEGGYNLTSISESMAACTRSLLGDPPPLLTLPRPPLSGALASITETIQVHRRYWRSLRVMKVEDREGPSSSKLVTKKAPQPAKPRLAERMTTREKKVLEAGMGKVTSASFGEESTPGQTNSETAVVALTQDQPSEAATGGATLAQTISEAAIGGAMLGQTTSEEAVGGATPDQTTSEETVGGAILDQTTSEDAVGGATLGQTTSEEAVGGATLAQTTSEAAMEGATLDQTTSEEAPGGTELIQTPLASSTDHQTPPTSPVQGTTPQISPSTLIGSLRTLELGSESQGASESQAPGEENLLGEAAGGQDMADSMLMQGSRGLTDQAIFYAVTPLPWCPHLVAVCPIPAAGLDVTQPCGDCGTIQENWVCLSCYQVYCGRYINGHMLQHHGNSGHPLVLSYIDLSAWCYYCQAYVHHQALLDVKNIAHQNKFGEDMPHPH

MV4-11 [13] = assay: Cell cycle arrest in human MV4-11 cells assessed as accumulation at G0/G1 phase at 5 nM after 24 hrs by propidium iodide/RNase staining-based FACS analysis (reference value: 44.79%); type: functional
MV4-11 [14] = assay: Cell cycle arrest in human MV4-11 cells assessed as accumulation at S phase at 2.5 nM after 24 hrs by propidium iodide/RNase staining-based FACS analysis (reference value: 36.42%); type: functional
MM1.S [15] = assay: Induction of apoptosis in human MM1S cells assessed as early apoptotic cells at 160 nM after 48 hrs by Annexin V-FITC/propidium iodide staining-based flow cytometric analysis (reference value: 0.38%); type: functional
MM1.S [16] = assay: Cell cycle arrest in human MM1S cells assessed as accumulation at G0/G1 phase at 2.5 nM after 24 hrs by propidium iodide/RNase staining-based FACS analysis (reference value: 49.22%); type: functional
[17] = molecular target: Protein deacetylase HDAC6 (Homo sapiens) (UniProt Q9UBN7); assay: Inhibition of HDAC6 in human MV4-11 cells assessed as increase in alpha-tubulin acetylation after 6 hrs by Western blot analysis; type: cell-based
Protein deacetylase HDAC6 (Homo sapiens), sequence (Q9UBN7 whole entry): as above
In short: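 MV4-11 cells treated 6 h at 0.01, 0.1 or 1 μM. Whole-cell protein extracted in RIPA buffer and quantified by BCA. 30 μg protein run on SDS-PAGE and transferred to PVDF. Blocked 1 h in 5% milk, primary antibody overnight at 4 °C, HRP secondary 1 h, ECL detection. Acetyl-histone H3 and acetyl-α-tubulin probed, with GAPDH as loading control.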

MV4-11 [18] = assay: Cell cycle arrest in human MV4-11 cells assessed as accumulation at S phase at 10 nM after 24 hrs by propidium iodide/RNase staining-based FACS analysis (reference value: 36.42%); type: functional
MM1.S [19] = assay: Induction of apoptosis in human MM1S cells assessed as necrotic cells at 320 nM after 48 hrs by Annexin V-FITC/propidium iodide staining-based flow cytometric analysis (reference value: 0.32%); type: functional
Histone deacetylase 1 = Histone deacetylase 1 (Homo sapiens, UniProt Q13547); assay: Inhibition of recombinant full length HDAC1 (unknown origin) using Ac-peptide-AMC as substrate preincubated for 15 mins followed by substrate addition and measured after 1 hr by fluorescence assay
Histone deacetylase 1, sequence (Q13547 whole entry): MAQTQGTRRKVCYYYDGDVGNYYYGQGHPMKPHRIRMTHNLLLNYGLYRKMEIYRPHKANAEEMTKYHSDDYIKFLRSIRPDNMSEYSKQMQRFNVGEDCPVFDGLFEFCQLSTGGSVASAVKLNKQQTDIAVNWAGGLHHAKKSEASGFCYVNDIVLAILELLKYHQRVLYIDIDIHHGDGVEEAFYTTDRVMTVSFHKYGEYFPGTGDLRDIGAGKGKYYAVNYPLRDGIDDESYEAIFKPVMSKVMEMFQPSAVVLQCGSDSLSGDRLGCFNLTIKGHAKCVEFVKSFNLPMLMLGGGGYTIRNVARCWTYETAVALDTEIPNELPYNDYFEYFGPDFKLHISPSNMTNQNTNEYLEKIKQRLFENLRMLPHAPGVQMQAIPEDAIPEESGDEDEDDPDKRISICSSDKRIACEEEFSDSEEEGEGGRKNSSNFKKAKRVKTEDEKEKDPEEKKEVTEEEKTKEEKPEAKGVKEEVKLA

MV4-11 [20] = assay: Induction of apoptosis in human MV4-11 cells assessed as late apoptotic cells at 320 nM after 48 hrs by Annexin V-FITC/propidium iodide staining-based flow cytometric analysis (reference value: 5.03%); type: functional
MM1.S [21] = assay: Induction of apoptosis in human MM1S cells assessed as necrotic cells at 10 nM after 48 hrs by Annexin V-FITC/propidium iodide staining-based flow cytometric analysis (reference value: 0.32%); type: functional
[22] = molecular target: Serine/threonine-protein kinase mTOR (Homo sapiens, UniProt P42345); assay: Inhibition of mTOR in human MV4-11 cells assessed as decrease in Akt phosphorylation at S473 residues at 0.01 to 10 uM after 24 hrs by Western blot analysis; type: cell-based
In short: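 Treatment of MV4-11 cells lasted 24 h at 0.01, 0.1, 1 and 10 μM. Lysis in RIPA buffer and BCA quantitation, then 30 μg protein by SDS-PAGE, PVDF transfer, 5% milk block, primary antibody overnight at 4 °C, HRP secondary 1 h and ECL detection. p-p70S6K (T389), p-4EBP1 (S65), p-Akt (S473) and p-ERK were probed.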

## C[C@@H]1CN(C(=O)Nc2ccc(-c3nc(N4CCOCC4)c4cnn(CCCCCCC(=O)NO)c4n3)cc2)CCO1
MM1.S [1]
  Activity: 17.65%
Histone deacetylase 8
  IC50: 1.28 nM
MM1.S [2]
  Activity: 24.1%
Histone deacetylase 7
  IC50: > 1000 nM
MM1.S [3]
  Activity: 23%
MM1.S [4]
  Activity: 1.61%
MV4-11 [5]
  Activity: 38.4%
MV4-11 [6]
  viability at 0.16 µM: 2.29%
MM1.S [7]
  Activity: 57.95%
OCI-AML-3
  IC50: 9.98 nM
MM1.S [8]
  Activity: 32.2%
Histone deacetylase 4
  IC50: > 1000 nM
MV4-11 [9]
  Activity: 61.9%
MM1.S [10]
  Activity: 2.08%
MM1.S [11]
  viability at 0.08 µM: 49.7%
[12]
  IC50: 1.8 nM
MV4-11 [13]
  Activity: 64.69%
MV4-11 [14]
  Activity: 33.77%
MM1.S [15]
  Activity: 19.6%
MM1.S [16]
  Activity: 52.62%
[17]
  inhibition: Dose-dependent effect
MV4-11 [18]
  Activity: 23.42%
MM1.S [19]
  Activity: 2.2%
Histone deacetylase 1
  IC50: 0.19 nM
MV4-11 [20]
  Activity: 68.3%
MM1.S [21]
  Activity: 0.31%
[22]
  inhibition: Active
